Screening data from PubChem.
KCNK9 inh = KCNK9 potassium channel inhibitors, primary screen, HEK293 cells, thallium flux; AID 488922, 2010; 310,000 tested, 1.2% active; B-score at 10 µM; FluxOR thallium flux fluorescence; hits give low values; Potassium channel subfamily K member 9 (Homo sapiens), Q9NPC2;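 active means ratio B-score over 3 SD below the library mean, with starting fluorescence within 5 SD of its mean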;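 further: negative B-score means less thallium flux so channel inhibition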
Target sequence (Q9NPC2 whole entry, looked up): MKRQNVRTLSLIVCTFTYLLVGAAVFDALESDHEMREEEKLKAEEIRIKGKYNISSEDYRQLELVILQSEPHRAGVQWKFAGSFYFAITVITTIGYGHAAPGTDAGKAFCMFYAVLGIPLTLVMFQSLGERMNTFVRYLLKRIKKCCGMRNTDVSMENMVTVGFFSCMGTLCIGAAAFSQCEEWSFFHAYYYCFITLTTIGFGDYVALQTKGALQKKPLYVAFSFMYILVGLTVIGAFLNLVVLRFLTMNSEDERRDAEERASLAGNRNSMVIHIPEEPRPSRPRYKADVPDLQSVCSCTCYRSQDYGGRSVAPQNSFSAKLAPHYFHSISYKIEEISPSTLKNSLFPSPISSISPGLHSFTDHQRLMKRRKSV
KCNQ1 block = inhibitors of human KCNQ1 channel, primary screen, cell-based, thallium flux, high-throughput | 310,000 tested, 1.3% active | B-score at 10 µM | Potassium voltage-gated channel subfamily KQT member 1 (Homo sapiens), P51787 | CHO-K1 KCNQ1, FluxOR thallium flux fluorescence; hits give high values;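 active means compounds whose thallium flux B-score, printed positive for inhibition, exceeds three library SD while starting fluorescence stays within three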;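 further: channel opened by potassium depolarization with thallium stimulus after 20 min compound exposure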
KCNQ1 act = potentiators or activators of KCNQ1 channel, primary screen, cell-based, thallium flux, high-throughput; Potassium voltage-gated channel subfamily KQT member 1 (Homo sapiens), P51787; B-score at 10 µM; 310,000 tested, 0.35% active; CHO-K1 KCNQ1, thallium flux FluxOR fluorescence; hits give high values;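 active means fluorescence ratio B-score, a plate-corrected score, at least three library SD, with initial intensity B-score within 5 SD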
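Doses: Single concentration per compound, DMSO matched to controls | Test system: KCNQ1-transfected CHO-K1 cells | Timing: 90 min dye loading and 20 min compound exposure, both at room temperature | Measured by: Kinetic FluxOR thallium fluorescence, 10-s 1-Hz baseline, 110-s post-stimulus read | Medium: Assay buffer with matched DMSO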
KCNK3 inh = human KCNK3 channel inhibitors, primary screen, CHO cells, FluxOR thallium flux, B-score; Potassium channel subfamily K member 3 (Homo sapiens), O14649; FluxOR fluorescence; hits give low values; B-score at 10 µM; 340,000 tested, 0.84% active;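 active means B-score under library mean minus 4 SD, starting fluorescence ratio at most library mean plus 5 SD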;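 further: more negative B-score means stronger inhibition of thallium flux through KCNK3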
Kir21 inh = inhibitors of mouse Kir2.1 inward-rectifier potassium channel | 310,000 tested, 0.85% active | HEK293-Kir2.1, FluxOR thallium flux fluorescence; hits give low values | AID 1672, 2009 | Inward rectifier potassium channel 2 (Mus musculus), P35561 | B-score at 10 µM;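 active means fluorescence ratio B-score at or below minus 3 SD of library scores, with starting-brightness B-score within 2 SD, cut at about -4.2 in these data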;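 further: channel flux triggered by added potassium and thallium sulfate stimulus; B-score of peak minus minimum fluorescence over baseline after thallium stimulus; more negative B-score means stronger Kir2.1 block with less thallium influx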
hERG rescue = hERG rescue from dofetilide block, primary screen, cell-based, CHO-hERG, FluxOR thallium flux, dofetilide IC70; Voltage-gated inwardly rectifying potassium channel KCNH2 (Homo sapiens), Q12809; 310,000 tested, 0.51% active; dofetilide IC70 present; activation (rescue from dofetilide block), less the hit threshold, % at 10 µM;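 active means activation above the mean of controls blocked by dofetilide plus 5 SD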;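 further: thallium influx through hERG after potassium depolarization seen as dye fluorescence rise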
KCNK9 block conf = KCNK9 potassium channel inhibitors, confirmation, HEK293 cells, thallium flux, duplicate; shares compounds with KCNK9 inh; FluxOR thallium flux fluorescence; inhibition, % at 10 µM; 4,900 tested, 43% active;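 active means thallium signal inhibited by more than 5 SD of the compound-free buffer control wells, on both duplicate plates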;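 further: 0% = assay buffer control wells without compound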
Kir2-1 spec = mouse Kir2.1 channel inhibition, confirmation, selectivity assay for KCNK9 modulator project, cell-based, HEK293, thallium flux. Kir2.1 cells, FluxOR thallium flux fluorescence. inhibition, % at 10 µM. AID 492993, 2010. 4,900 tested, 4% active. shares compounds with KCNK9 inh;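 active means thallium signal drop more than 5 SD beyond the mean of the no-compound control wells, seen in both duplicate plates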;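 further: signal is fluorescence rise after thallium addition divided by baseline fluorescence; plate controls were assay buffer only for no effect and full block by chlorpromazine control for full effect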
KCNK9 uninduced = thallium flux in non-induced HEK293 cells, confirmation, counter-screen for KCNK9 inhibitor project, cell-based, second counter screen, non-induced KCNK9-HEK293. FluxOR thallium flux. shares compounds with KCNK9 inh. 4,900 tested, 40% active. inhibition, % at 10 µM;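 active means thallium signal drop beyond 5 SD of the untreated control mean, on both duplicate plates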;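 further: plate controls were buffer only IC0 wells for no effect and SID17386958 at its maximal inhibitory level for full effect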
* = called active by the depositor; i = inactive; . = not tested or not shown. In the library only some 3.7% were active in any assay of this set; here they are far more common.

SMILES	KCNK9 inh	KCNQ1 block	KCNQ1 act	KCNK3 inh	Kir21 inh	hERG rescue	KCNK9 block conf	Kir2-1 spec	KCNK9 uninduced
O=C(OC1CO[C@H]2O[C@@H]1[C@H](OC(=O)c1ccccc1)[C@H]2OC(=O)c1ccccc1)c1ccccc1 (stereo partly specified)	i	i	i	i	0.53	-12	i	i	i
CCN(c1cccc(C)c1)S(=O)(=O)c1ccc(-n2cccn2)cc1	i	i	i	i	0.57	-4	.	.	.
Cc1ccccc1CN1CCN(Cc2ccccc2C(F)(F)F)CC1	i	i	i	i	-0.23	-14	i	i	i
CC1CCC(C(C)C)C(OC(=O)Cn2nnc3c(cnn3-c3ccccc3)c2=O)C1 (stereo unspecified)	i	i	i	i	-1.3	-20	.	.	.
CCOC(=O)C1CCN(c2cc3c(cc2NC(=O)c2ccccc2)n(C)c(=O)n3C)CC1	i	i	i	i	0.86	-10	.	.	.
Cc1ccc(S(=O)(=O)Nc2cccc(C(=O)NCCCN3CCCC3=O)c2)cc1F	i	i	i	i	1.1	-14	.	.	.
CC1CC(C)CN(C(=O)CSc2nc(Cc3cccs3)nc3ccccc23)C1 (stereo unspecified)	i	i	i	i	-1.8	-18	i	i	24%*
Cc1ccc(/C=C2\C(=O)ON=C2c2ccccc2)o1	i	i	i	i	-0.51	-4	.	.	.
Cc1cc([N+](=O)[O-])nn1CC(=O)N1c2ccccc2CC1C (stereo unspecified)	i	i	i	i	0.25	3	.	.	.
Cc1cc(-c2ccccc2)c2c3c(c(-c4ccccc4)n2n1)c(=O)n(C)c(=O)n3C	-8.8*	i	i	i	-0.25	-6	i	i	36%*
Oc1ccccc1-c1nnc(COc2ccc(Cl)cc2Cl)o1	i	i	i	i	-0.95	-6	.	.	.
CSc1cccc(NC(=O)C2CCN(C(=O)c3ccccc3C)CC2)c1	i	i	i	i	-1.9	-8	i	i	i
COc1ccccc1NC(=O)N1CCCC1C(=O)Nc1ccc2c(c1)OCO2 (stereo unspecified)	i	i	i	i	-0.68	-14	.	.	.
O=C(/C=C/NCc1cccnc1)c1ccc(-c2ccccc2)cc1	i	i	i	i	0.39	-10	.	.	.
CC(NC(=O)Cn1nc(C(F)(F)F)c2c1CCC2)c1ccccc1 (stereo unspecified)	i	i	i	i	-0.17	-4	i	i	30%*
C=CCn1c(=N)n(CC(=O)c2ccc(Br)cc2)c2ccccc21	i	i	i	i	0.45	-14	.	.	.
Cc1ccc(SCc2cc(=O)[nH]c(/N=C(\N)Nc3ccc(C)c(C)c3)n2)cc1	i	i	i	i	-0.11	-9	i	i	i
CN(C)CC(O)COc1cccc(OCC(O)CN(C)C)c1 (stereo unspecified)	i	i	i	i	-0.19	-5	.	.	.
COC(=O)c1ccc(COc2ccc(/C=C(\C#N)c3nc4ccccc4[nH]3)cc2OC)o1	-8.4*	i	i	i	1.1	-8	40%*	i	34%*
NC(=O)C1(Nc2ccc(-c3ccc(Br)cc3)cc2)CCCC1	.	.	.	i	.	.	.	.	.
Cc1ccc(S(=O)(=O)N2CCOCC2)cc1C(=O)Nc1ccc2c(c1)OCCO2	.	.	.	i	.	.	.	.	.
